# Experimental data reported in ChEMBL document CHEMBL1649533, “GES-11, a novel integron-associated GES variant in Acinetobacter baumannii” (2009).
# Assays:
# Type in all cases: functional
# Escherichia coli [1] = test: Antibacterial activity against Escherichia coli Top10
# Acinetobacter baumannii [2] = test: Antibacterial activity against Acinetobacter baumannii BM4674 isolated from the tibia fracture of a patient by Etest method
# Outline: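 MICs read by Etest gradient strips on Mueller-Hinton agar against the clinical isolate (Nancy, France, September 2008); reported in μg/ml and interpreted with Comité de l'Antibiogramme de la Société Française de Microbiologie breakpoints.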
# Escherichia coli [3] = test: Antibacterial activity against ESBL-positive Escherichia coli Top10 harboring plasmid AT517
# Escherichia coli [4] = test: Antibacterial activity against […] OmpF and OmpC porin-deficient Escherichia coli HB4 harboring plasmid AT517
# Acinetobacter baumannii [5] = test: Antibacterial activity against Acinetobacter baumannii BM4652
# Outline: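 MIC by Etest on Mueller-Hinton agar; interpretation by Comité de l'Antibiogramme de la Société Française de Microbiologie breakpoints. A. baumannii BM4652 is the recipient strain used in conjugation with BM4674 (solid medium; transconjugants selected on apramycin 80 μg/ml plus ceftazidime 16 μg/ml). MIC values in μg/ml.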
# Acinetobacter baumannii [6] = test: Antibacterial activity against Acinetobacter baumannii BM4652 harboring plasmid IP847
# Escherichia coli [7] = test: Antibacterial activity against […] OmpF and OmpC porin-deficient Escherichia coli HB4
SMILES,MIC (Escherichia coli [1]) [µg/mL],MIC (Acinetobacter baumannii [2]) [µg/mL],MIC (Escherichia coli [3]) [µg/mL],MIC (Escherichia coli [4]) [µg/mL],MIC (Acinetobacter baumannii [5]) [µg/mL],MIC (Acinetobacter baumannii [6]) [µg/mL],MIC (Escherichia coli [7]) [µg/mL]
CC(C)(O/N=C(\C(=O)N[C@@H]1C(=O)N2C(C(=O)[O-])=C(C[n+]3ccccc3)CS[C@H]12)c1csc(N)n1)C(=O)O [CEFTAZIDIME],0.75,> 256,> 256,> 256,1.5,> 256,0.5
CO/N=C(\C(=O)N[C@@H]1C(=O)N2C(C(=O)O)=C(COC(C)=O)CS[C@H]12)c1csc(N)n1 [CEFOTAXIME],0.064,> 256,> 256,> 256,1,> 256,0.5
C[C@@H](O)[C@H]1C(=O)N2C(C(=O)O)=C(S[C@@H]3CN[C@H](C(=O)N(C)C)C3)[C@H](C)[C@H]12 [MEROPENEM],0.016,6,0.047,4,0.064,1.5,0.25
CO/N=C(\C(=O)N[C@@H]1C(=O)N2C(C(=O)[O-])=C(C[N+]3(C)CCCC3)CS[C@H]12)c1csc(N)n1 [CEFEPIME],0.032,> 256,2,96,0.19,64,0.5
CO[C@@]1(NC(=O)Cc2cccs2)C(=O)N2C(C(=O)O)=C(COC(N)=O)CS[C@@H]21 [CEFOXITIN],6,192,6,> 256,8,12,96
C[C@H]1[C@H](NC(=O)/C(=N\OC(C)(C)C(=O)O)c2csc(N)n2)C(=O)N1S(=O)(=O)O [AZTREONAM],0.125,> 256,24,48,1,> 256,0.75
C[C@@H](O)[C@H]1C(=O)N2C(C(=O)O)=C(SCCNC=N)C[C@H]12 [IMIPENEM ANHYDROUS],0.19,4,–,8,0.125,0.75,0.125
